# Source: ChEMBL document CHEMBL4229393, “Duocarmycin SA, a potent antitumor antibiotic, sensitizes glioblastoma cells to proton radiation” (Bioorg Med Chem Lett, 2018)
# Calls of active or inactive are those of the source. No cut-off for these calls is given here.
# Columns and labels:
# U138-MG [1] = assay: Cytotoxicity against human U138MG cells assessed as cell survival at 0.1 nM after 72 hrs by trypan blue dye based assay; format: functional; conditions: read-out: Survival
# U138-MG [2] = assay: Cytotoxicity against human U138MG cells assessed as cell survival at 0.5 nM after 72 hrs by trypan blue dye based assay; format: functional; conditions: read-out: Survival
# U138-MG [3] = assay: Cytotoxicity against human U138MG cells assessed as cell survival at higher doses after 72 hrs by trypan blue dye based assay; format: functional
# U138-MG [4] = assay: Cytotoxicity against human U138MG cells assessed as decrease in cell viability after 72 hrs by trypan blue dye based assay; format: functional
# U138-MG [5] = assay: Cytotoxicity against human U138MG cells assessed as dose enhancement ratio at 0.1 nM after 72 hrs in presence of 2 Gy dose of proton irradiation by trypan blue dye based assay; format: functional
# In short: (§1)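 U-138 MG cells received the drug at 0.1, 0.5 or 1.0 nM, alone or combined with a 2 Gy proton exposure. Viable cell number was counted at 72 h. The dose enhancement ratio was calculated from combined versus single treatments.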
# U138-MG [6] = assay: Cytotoxicity against human U138MG cells assessed as decrease in cell viability at 0.5 to 1 nM after 72 hrs in presence of 2 Gy dose of proton irradiation by trypan blue dye based assay; format: functional; in short: as §1
# U138-MG [7] = assay: Induction of apoptosis in human U138MG cells at 0.1 nM after 72 hrs by Annexin V staining based flow cytometry; format: functional, cell-based
# In short: (§2)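 U-138 MG cells were treated with 0.1 nM drug and analysed by flow cytometry at 72 h: annexin V binding for apoptosis and 7-AAD uptake for necrosis.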
# U138-MG [8] = assay: Induction of necrosis in human U138MG cells at 0.1 nM after 72 hrs by 7-AAD staining based flow cytometry; format: functional, cell-based; in short: as §2
# U138-MG [9] = assay: Induction of apoptosis in human U138MG cells at 0.1 nM after 72 hrs in presence of 6 Gy dose of proton irradiation by Annexin V staining based flow cytometry; format: functional, cell-based
# U138-MG [10] = assay: Induction of necrosis in human U138MG cells at 0.1 nM after 72 hrs in presence of 6 Gy dose of proton irradiation by 7-AAD staining based flow cytometry; format: functional, cell-based
# U138-MG [11] = assay: Induction of apoptosis in human U138MG cells assessed as dose enhancement ratio at 0.1 nM after 72 hrs in presence of 2 Gy dose of proton irradiation by Annexin V staining based flow cytometry; format: functional
# In short: (§3)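 Flow cytometry of U-138 MG cells 72 h after 0.1 nM drug combined with 2 Gy protons: annexin V for apoptosis, 7-AAD for necrosis. The enhancement ratio was derived against single treatments.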
# U138-MG [12] = assay: Induction of necrosis in human U138MG cells assessed as dose enhancement ratio at 0.1 nM after 72 hrs in presence of 2 Gy dose of proton irradiation by 7-AAD staining based flow cytometry; format: functional; in short: as §3
# U138-MG [13] = assay: Anticlonogenic activity against human U138MG cells assessed as decrease in cell survival after 14 days by methylene blue staining based method; format: functional; conditions: 336 h
# In short: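 Clonogenic survival of U-138 MG human glioblastoma cells after drug exposure alone. Colonies of 50 or more cells were counted 14 days after exposure, and survival curves were calculated from the counts.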
# U138-MG [14] = assay: Anticlonogenic activity against human U138MG cells assessed as decrease in cell survival pretreated for 2 hrs followed by 1 to 8 Gy dose of proton irradiation measured after 10 to 14 days by methylene blue staining based method; format: functional; conditions: light or radiation study
# In short: (§4)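 U-138 MG cells were exposed to 0.001 nM drug before proton irradiation at 1–8 Gy. Colonies of at least 50 cells were counted 14 days after exposure, and survival fractions and curves were derived.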
# U138-MG [15] = assay: Anticlonogenic activity against human U138MG cells assessed as cell survival at 0.001 nM pretreated for 2 hrs followed by 1 to 8 Gy dose of proton irradiation measured after 10 to 14 days by methylene blue staining based method; format: functional; conditions: light or radiation study, read-out: Survival; in short: as §4
# U138-MG [16] = assay: Anticlonogenic activity against human U138MG cells assessed as dose enhancement ratio pretreated for 2 hrs followed by 1 to 8 Gy dose of proton irradiation measured after 10 to 14 days by methylene blue staining based method; format: functional
# In short: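 U-138 MG clonogenic assay: cells were pretreated with 0.001 nM drug, then given 1–8 Gy protons. Colonies of 50 or more cells were counted at 14 days. The ratio compares the combined survival fraction with that expected from each modality given separately.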
compound,measurement,setting,value
COC(=O)c1cc2c([nH]1)C(=O)C=C1N(C(=O)c3cc4cc(OC)c(OC)c(OC)c4[nH]3)C[C@H]3C[C@]123 [DUOCARMYCIN],viability at 0.0001 µM,U138-MG [1],65%
same,viability at 0.0005 µM,U138-MG [2],25%
same,Activity,U138-MG [3],Active
same,Activity,U138-MG [4],Dose-dependent effect
same,IC50,U138-MG [4],0.4 nM
same,Ratio,U138-MG [5],1.6
same,Activity,U138-MG [6],Active
same,Activity,U138-MG [7],Active
same,Activity,U138-MG [8],Active
same,Activity,U138-MG [9],inactive
same,Activity,U138-MG [10],inactive
same,Ratio,U138-MG [11],2.5
same,Ratio,U138-MG [12],4
same,IC50,U138-MG [13],0.0018 nM
same,IC50,U138-MG [14],0.443 nM
same,viability at 1 pM,U138-MG [15],54%
same,Ratio,U138-MG [16],2.17
